{"source": "paper PMC6021137", "about": "(Clinical cancer research : an official journal of the …, 2013)", "key": {"Stat5a [1]": {"target": "T1, Stat5a (Homo sapiens, UniProt O60674)", "T1 sequence (O60674 whole entry)": "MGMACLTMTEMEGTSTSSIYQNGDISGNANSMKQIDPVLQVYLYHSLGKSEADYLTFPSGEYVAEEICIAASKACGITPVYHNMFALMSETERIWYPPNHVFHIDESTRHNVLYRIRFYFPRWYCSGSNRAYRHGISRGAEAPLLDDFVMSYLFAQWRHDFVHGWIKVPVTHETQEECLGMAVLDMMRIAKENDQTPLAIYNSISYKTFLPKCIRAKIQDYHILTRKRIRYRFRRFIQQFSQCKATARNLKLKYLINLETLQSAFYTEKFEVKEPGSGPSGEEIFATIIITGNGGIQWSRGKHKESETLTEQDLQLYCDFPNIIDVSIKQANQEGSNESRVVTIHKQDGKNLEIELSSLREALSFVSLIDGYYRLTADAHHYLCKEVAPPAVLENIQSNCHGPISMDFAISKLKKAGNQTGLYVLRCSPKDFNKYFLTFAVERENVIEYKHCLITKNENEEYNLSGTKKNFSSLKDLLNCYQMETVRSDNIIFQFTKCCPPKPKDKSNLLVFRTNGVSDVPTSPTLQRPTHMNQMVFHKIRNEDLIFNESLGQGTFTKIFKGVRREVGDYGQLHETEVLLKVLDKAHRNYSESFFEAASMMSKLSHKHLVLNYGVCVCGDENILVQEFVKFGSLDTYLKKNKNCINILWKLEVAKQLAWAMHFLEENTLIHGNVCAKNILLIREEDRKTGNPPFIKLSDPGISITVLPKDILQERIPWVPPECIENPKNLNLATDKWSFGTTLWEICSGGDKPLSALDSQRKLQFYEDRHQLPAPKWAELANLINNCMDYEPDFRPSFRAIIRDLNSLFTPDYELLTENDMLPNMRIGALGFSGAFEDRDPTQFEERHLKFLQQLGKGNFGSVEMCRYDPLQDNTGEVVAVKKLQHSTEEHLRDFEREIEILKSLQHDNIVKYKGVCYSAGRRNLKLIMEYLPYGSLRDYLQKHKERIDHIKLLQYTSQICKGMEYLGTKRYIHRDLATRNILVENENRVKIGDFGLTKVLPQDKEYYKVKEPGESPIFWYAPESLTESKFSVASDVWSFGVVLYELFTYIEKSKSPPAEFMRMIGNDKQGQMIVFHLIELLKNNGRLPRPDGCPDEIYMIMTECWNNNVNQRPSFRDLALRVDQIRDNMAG", "assay": "Stat5a phosphorylation, immunoprecipitation/immunoblotting, CWR22Rv1 cells", "type": "cell-based", "settings": "read-out: IC50, inhibition of constitutive activation of Stat5a; exponentially growing CWR22Rv1 cells"}, "Stat5a [2]": {"target": "T1, Stat5a", "assay": "Stat5a phosphorylation, immunoprecipitation/immunoblotting, CWR22Pc cells", "type": "cell-based", "settings": "read-out: IC50, inhibition of constitutive activation of Stat5a; exponentially growing CWR22Pc cells"}, "Stat5b [3]": {"target": "T2, Stat5b (Homo sapiens, UniProt O60674)", "T2 sequence (O60674 whole entry)": "as above", "assay": "Stat5b phosphorylation, immunoprecipitation/immunoblotting, CWR22Rv1 cells", "type": "cell-based"}, "Stat5b [4]": {"target": "T2, Stat5b", "assay": "Stat5b phosphorylation, immunoprecipitation/immunoblotting, CWR22Pc cells", "type": "cell-based"}, "Stat5a/b dimerization": {"tested_on": "Stat5a/b dimerization", "assay": "Stat5a/b dimerization by co-immunoprecipitation in PC-3 cells", "type": "cell-based, human", "settings": "2 h pre-treatment, 10 nM hPrl"}, "[5]": {"tested_on": "Stat5a/b nuclear translocation", "assay": "Nuclear translocation of Stat5a/b, immunofluorescence in PC-3 cells", "type": "cell-based, human", "settings": "200 nM AZD1480 for 2 h, 10 nM hPrl 20 min"}, "CWR22Pc cells [6]": {"tested_on": "CWR22Pc cells", "assay": "Cell viability assay", "type": "cell-based", "settings": "Homo sapiens, 72 h, read-out: GI50 (number of viable cells decreased by 50%)"}, "CWR22Rv1 cells [7]": {"tested_on": "CWR22Rv1 cells", "assay": "Cell viability assay", "type": "cell-based", "settings": "Homo sapiens, CWR22Rv1, 72 h, read-out: GI50 (number of viable cells decreased by 50%)"}, "PC-3": {"tested_on": "PC-3", "assay": "Cell viability assay", "type": "cell-based", "settings": "Homo sapiens, PC-3, 72 h"}, "DU145": {"tested_on": "DU145", "assay": "Cell viability assay", "type": "cell-based", "settings": "Homo sapiens, DU-145, 72 h"}, "[8]": {"tested_on": "normal prostate epithelial cells (RC165N)", "assay": "Cell viability assay", "type": "cell-based", "settings": "Homo sapiens, 72 h"}, "CWR22Rv1 cells [9]": {"tested_on": "CWR22Rv1 cells", "assay": "Caspase-3 activation assay", "type": "cell-based, human", "settings": "800 nM, 72 h"}, "CWR22Pc cells [10]": {"tested_on": "CWR22Pc cells", "assay": "Caspase-3 activation assay", "type": "cell-based, human", "settings": "800 nM, 48 h"}, "CWR22Pc cells [11]": {"tested_on": "CWR22Pc cells", "assay": "Cell cycle analysis", "type": "cell-based, human", "settings": "CWR22Pc, 24, 48 and 72 h"}, "[12]": {"tested_on": "CWR22Rv1 tumor xenografts (s.c.)", "assay": "Subcutaneous CWR22Rv1 xenograft tumor growth", "type": "in vivo, SCID mice", "settings": "for suppression of s.c. tumor growth at end of treatment: oral gavage"}, "[13]": {"tested_on": "CWR22Rv1 tumor xenografts (orthotopic)", "assay": "Orthotopic CWR22Rv1 xenograft tumor growth", "type": "in vivo, SCID mice", "settings": "oral gavage", "procedure,_shortened": "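Luciferase-tagged CWR22Rv1 cells were implanted orthotopically into the prostates of male CB-17 SCID mice. Mice received test compound at 10 or 30 mg/kg, or vehicle (0.1% Tween 80/0.5% methylcellulose), daily by oral gavage. […]. Growth suppression was assessed at end of treatment versus vehicle.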"}, "CWR22Pc xenograft tumors": {"tested_on": "CWR22Pc xenograft tumors", "assay": "CWR22Pc xenograft tumor growth", "type": "in vivo"}, "[14]": {"tested_on": "clinical prostate cancers ex vivo in organ explant cultures", "assay": "Ex vivo organ explant cultures of clinical PCs", "type": "cell-based, human"}, "[15]": {"settings": "tumors harvested at end of treatment"}}, "note": "Values joined by “and” are separate entries in the source; they are usually repeats but may differ in a detail not shown here. Identical values can stand only once."}
{"smiles": "Cc1cc(Nc2nc(N[C@@H](C)c3ncc(F)cn3)ncc2Cl)n[nH]1", "note": "[AZD1480, 5-Chloro-N(2)-[(1S)-1-(5-fluoropyrimidin-2-yl)ethyl]-N(4)-(5-methyl-1H-pyrazol-3-yl)pyrimidine-2,4-diamine]", "values": [{"measurement": "IC50", "setting": "Stat5a [1]", "value": 0.016, "unit": "µM"}, {"measurement": "IC50", "setting": "Stat5a [2]", "value": 0.007, "unit": "µM"}, {"measurement": "IC50", "setting": "Stat5b [3]; read-out: IC50 for Prl-induced Stat5b phosphorylation, serum-starved CWR22Rv1 cells, 10 nM hPrl", "value": 0.048, "unit": "µM"}, {"measurement": "IC50", "setting": "Stat5b [3]; read-out: IC50 for Stat5b phosphorylation (constitutive), exponentially growing CWR22Rv1 cells", "value": 0.065, "unit": "µM"}, {"measurement": "IC50", "setting": "Stat5b [4]; read-out: IC50 for Prl-induced Stat5b phosphorylation, serum-starved CWR22Pc cells, 10 nM hPrl", "value": 0.07, "unit": "µM"}, {"measurement": "IC50", "setting": "Stat5b [4]; read-out: IC50 for Stat5b phosphorylation (constitutive), exponentially growing CWR22Pc cells", "value": 0.065, "unit": "µM"}, {"measurement": "hPrl-induced Stat5a/b dimerization", "setting": "Stat5a/b dimerization", "value": "potently inhibited"}, {"measurement": "ligand-induced nuclear translocation of Stat5a/b", "setting": "[5]", "value": "no ligand-induced nuclear immunostaining of Stat5a/b"}, {"measurement": "GI50", "setting": "CWR22Pc cells [6]", "value": 0.482, "unit": "µM"}, {"measurement": "GI50", "setting": "CWR22Rv1 cells [7]", "value": 0.438, "unit": "µM"}, {"measurement": "GI50", "setting": "PC-3", "value": 1.76, "unit": "µM"}, {"measurement": "GI50", "setting": "DU145", "value": 3.52, "unit": "µM"}, {"measurement": "GI50", "setting": "[8]", "value": 2.08, "unit": "µM"}, {"measurement": "increase in caspase-3 activation", "setting": "CWR22Rv1 cells [9]", "value": 200, "unit": "%"}, {"measurement": "increase in caspase-3 activation", "setting": "CWR22Pc cells [10]", "value": 150, "unit": "%"}, {"measurement": "cell cycle distribution: G1, G2-M and dead cells (sub G1)", "setting": "CWR22Pc cells [11]", "value": "fraction of dead cells (sub G1) was increased at all time points"}, {"measurement": "suppression of s.c. tumor growth at end of treatment", "setting": "[12]; 10 mg/kg daily", "value": 52, "unit": "%"}, {"measurement": "suppression of s.c. tumor growth at end of treatment", "setting": "[12]; 30 mg/kg daily", "value": 72, "unit": "%"}, {"measurement": "Stat5a/b phosphorylation in s.c. xenograft tumor lysates", "setting": "[12]; 2 h following 30 mg/kg", "value": "significant inhibition of Stat5a/b phosphorylation"}, {"measurement": "decrease in nuclear Stat5a/b in tumor tissues relative to control (IHC)", "setting": "[12]; tumors harvested after 11 days of drug treatment", "value": 70, "unit": "%"}, {"measurement": "suppression of orthotopic tumor growth", "setting": "[13]; 10 mg/kg daily", "value": 6, "unit": "%"}, {"measurement": "suppression of orthotopic tumor growth", "setting": "[13]; 30 mg/kg daily", "value": 54, "unit": "%"}, {"measurement": "inhibition of primary CWR22Pc tumor growth (TW 1)", "setting": "CWR22Pc xenograft tumors; 30 mg/kg daily oral, 21 days from day 12", "value": 73, "unit": "%"}, {"measurement": "emergence of CR CWR22Pc tumors (TW 2)", "setting": "CWR22Pc xenograft tumors; 30 mg/kg daily oral, from day 13 after androgen deprivation", "value": "significantly blocked"}, {"measurement": "growth of established CR CWR22Pc tumors (TW 3)", "setting": "CWR22Pc xenograft tumors; 30 mg/kg daily oral, from day 23 after androgen deprivation", "value": "significantly blocked"}, {"measurement": "overall survival of tumor-bearing mice", "setting": "CWR22Pc xenograft tumors; TWs 2 and 3, vs docetaxel-treated mice", "value": "better overall survival"}, {"measurement": "levels of full-length AR, AR splice variants and tissue PSA in tumor lysates", "setting": "CWR22Pc xenograft tumors; immunoblotting, TWs 1, 2 and 3", "value": "did not affect"}, {"measurement": "nuclear Stat5a/b levels in CWR22Pc tumors (IHC)", "setting": "CWR22Pc xenograft tumors; [15]", "value": "decreased nuclear Stat5a/b levels in all TWs significantly"}, {"measurement": "fraction of viable tumor cells in CWR22Pc tumors", "setting": "CWR22Pc xenograft tumors; tumors harvested at end of treatment, all TWs", "value": "reduced the fraction of viable tumor cells in all TWs"}, {"measurement": "nuclear Stat5a/b levels in explants", "setting": "[14]; 9 responsive PCs, both AZD1480 treatment groups", "value": "significantly decreased"}, {"measurement": "clinical PCs not responding (non-responders)", "setting": "[14]; 7 days culture", "value": "3 of the 12 and 3"}, {"measurement": "clinical PCs responding by loss of viable epithelium (responders)", "setting": "[14]; 7 days culture", "value": "Nine of 12"}, {"measurement": "concentration from which extensive loss of viable epithelium starts", "setting": "[14]; responders, 7 days culture", "value": 25, "unit": "µM"}]}
{"smiles": "CC(O)(CS(=O)(=O)c1ccc(F)cc1)C(=O)Nc1ccc(C#N)c(C(F)(F)F)c1", "note": "(stereo not drawn) [bicalutamide, reference compound]", "values": [{"measurement": "suppression of primary CWR22Pc tumor growth (TW 1)", "setting": "CWR22Pc xenograft tumors; 50 mg/kg daily oral, 21 days from day 12", "value": 30, "unit": "%"}, {"measurement": "nuclear Stat5a/b levels in CWR22Pc tumors (IHC)", "setting": "CWR22Pc xenograft tumors; [15]", "value": "no effect"}]}
{"smiles": "CC(=O)O[C@@]12CO[C@@H]1C[C@H](O)[C@@]1(C)C(=O)[C@H](O)C3=C(C)[C@@H](OC(=O)[C@H](O)[C@@H](NC(=O)OC(C)(C)C)c4ccccc4)C[C@@](O)([C@@H](OC(=O)c4ccccc4)[C@H]21)C3(C)C", "note": "[docetaxel, reference compound]", "values": [{"measurement": "nuclear Stat5a/b levels in CWR22Pc tumors (IHC)", "setting": "CWR22Pc xenograft tumors; [15]", "value": "no effect"}]}
